Measurements published in ChEMBL document CHEMBL4118028, “Sesquiterpene Quinones/Hydroquinones from the Marine Sponge Spongia pertusa Esper” (J Nat Prod, 2017).
One block for each compound: values may come before it.

How the values were obtained:
[1] = system: A549; experiment: Cytotoxicity against human A549 cells after 72 hrs by CCK8 assay; type: functional, cell-based; settings: A549, 72 h
[2] = system: U-937; experiment: Cytotoxicity against human U937 cells after 72 hrs by CCK8 assay; settings: U-937, 72 h
[3] = system: HeLa; experiment: Cytotoxicity against human HeLa cells after 72 hrs by CCK8 assay; type: functional, cell-based
[4] = system: HepG2; experiment: Cytotoxicity against human HepG2 cells after 72 hrs by CCK8 assay; settings: HepG2, 72 h
[5] = target: Cyclin-dependent kinase 2 (Homo sapiens, UniProt P24941); experiment: Binding affinity to CDK2 (unknown origin) by surface plasmon resonance analysis
How it was run: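 CDK-2 amine-coupled to CM5 chip flow cell 2 (50 μg/mL in 10 mM acetate pH 4.5, ~5500 RU). BSA reference cell (pH 3.8, ~6000 RU) subtracted. Running buffer PBS pH 7.4, 25 °C, 30 μL/min. Analytes at several concentrations injected 120 s, 120 s dissociation, with solvent correction. Glycine-HCl pH 2.1 regeneration for 30 s. Kd from steady-state affinity model fit.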

Compound: C=C1CCC[C@H]2[C@]3(C)CC4=C(O[C@]3(C)CC[C@]12C)C(=O)C=C(OCC)C4=O
IC50 [1]: > 10 µM

Compound: C=C1CCC[C@@]23OC4=C(C[C@]2(C)[C@@H](C)CC[C@@]13C)C(=O)C(NC)=CC4=O
IC50 [1]: > 10 µM

Compound: COc1cccc2c1C(=O)c1c(O)c3c(c(O)c1C2=O)C[C@@](O)(C(=O)CO)C[C@@H]3O[C@H]1C[C@H](N)[C@H](O)[C@H](C)O1 [DOXORUBICIN]
IC50 [1]: 0.1 µM

Compound: C=C1CCC[C@@H]2[C@@]1(C)CC[C@@]1(C)OC3=C(C[C@@]21C)C(=O)C(NC)=CC3=O
IC50 [1]: > 10 µM

Compound: C=C1CCC[C@H]2[C@](C)(CC3=C(O)C(=O)C=C(NCCc4ccccc4)C3=O)[C@@H](C)CC[C@]12C
IC50 [2]: 0.6 µM | IC50 [3]: 5.4 µM | IC50 [4]: 3.5 µM | IC50 [1]: > 10 µM

Compound: C=C1CCC[C@@]23OC4=C(C[C@]2(C)[C@@H](C)CC[C@@]13C)C(=O)C(OCC)=CC4=O
IC50 [1]: > 10 µM

Compound: CCOC1=CC(=O)C2=C(C[C@@H]3[C@@]4(C)CCCC(C)(C)[C@@H]4CC[C@@]3(C)O2)C1=O
IC50 [1]: > 10 µM

Kd [5]: 4.8 µM
Compound: C=C1CCC[C@H]2[C@]3(C)CC4=C(O[C@]3(C)CC[C@]12C)C(=O)C=C(NC)C4=O
IC50 [1]: > 10 µM
